Test results as given in ChEMBL document CHEMBL1128342, “Novel thiazole-based heterocycles as selective inhibitors of fibrinogen-mediated platelet aggregation” (J Med Chem, 1995).

Tests used:
[1] = In vitro inhibition of thrombin-induced platelet aggregation.; type: functional; settings: Homo sapiens
[2] = target: T1, Integrin alpha-IIb/beta-3 (Homo sapiens, UniProt P05106+P08514); test: Inhibition of [125I]fibrinogen binding to human Fibrinogen Receptor.; type: protein-complex assay
Target sequence in this assay (P05106 27-788 limits assumed): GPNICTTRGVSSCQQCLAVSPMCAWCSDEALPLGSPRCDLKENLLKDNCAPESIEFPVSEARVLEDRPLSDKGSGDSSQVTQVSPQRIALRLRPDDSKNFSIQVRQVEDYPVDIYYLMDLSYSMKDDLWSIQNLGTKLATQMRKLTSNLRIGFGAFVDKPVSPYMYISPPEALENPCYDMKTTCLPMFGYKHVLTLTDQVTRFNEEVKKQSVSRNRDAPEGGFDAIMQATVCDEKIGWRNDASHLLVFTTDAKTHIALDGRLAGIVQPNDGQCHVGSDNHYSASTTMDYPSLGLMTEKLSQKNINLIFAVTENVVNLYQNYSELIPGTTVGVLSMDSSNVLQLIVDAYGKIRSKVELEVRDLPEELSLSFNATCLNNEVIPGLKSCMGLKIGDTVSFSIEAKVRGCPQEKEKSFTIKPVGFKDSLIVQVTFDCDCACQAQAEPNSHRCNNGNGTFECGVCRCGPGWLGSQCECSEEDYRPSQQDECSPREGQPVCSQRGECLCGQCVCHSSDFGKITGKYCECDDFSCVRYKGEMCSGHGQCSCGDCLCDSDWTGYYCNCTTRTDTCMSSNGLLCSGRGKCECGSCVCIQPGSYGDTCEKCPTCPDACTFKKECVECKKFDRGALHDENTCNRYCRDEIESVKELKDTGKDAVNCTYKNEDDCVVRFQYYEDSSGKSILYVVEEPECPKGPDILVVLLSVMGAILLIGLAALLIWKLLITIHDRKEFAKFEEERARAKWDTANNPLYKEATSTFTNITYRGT
Target sequence in this assay (P08514 32-887 limits assumed): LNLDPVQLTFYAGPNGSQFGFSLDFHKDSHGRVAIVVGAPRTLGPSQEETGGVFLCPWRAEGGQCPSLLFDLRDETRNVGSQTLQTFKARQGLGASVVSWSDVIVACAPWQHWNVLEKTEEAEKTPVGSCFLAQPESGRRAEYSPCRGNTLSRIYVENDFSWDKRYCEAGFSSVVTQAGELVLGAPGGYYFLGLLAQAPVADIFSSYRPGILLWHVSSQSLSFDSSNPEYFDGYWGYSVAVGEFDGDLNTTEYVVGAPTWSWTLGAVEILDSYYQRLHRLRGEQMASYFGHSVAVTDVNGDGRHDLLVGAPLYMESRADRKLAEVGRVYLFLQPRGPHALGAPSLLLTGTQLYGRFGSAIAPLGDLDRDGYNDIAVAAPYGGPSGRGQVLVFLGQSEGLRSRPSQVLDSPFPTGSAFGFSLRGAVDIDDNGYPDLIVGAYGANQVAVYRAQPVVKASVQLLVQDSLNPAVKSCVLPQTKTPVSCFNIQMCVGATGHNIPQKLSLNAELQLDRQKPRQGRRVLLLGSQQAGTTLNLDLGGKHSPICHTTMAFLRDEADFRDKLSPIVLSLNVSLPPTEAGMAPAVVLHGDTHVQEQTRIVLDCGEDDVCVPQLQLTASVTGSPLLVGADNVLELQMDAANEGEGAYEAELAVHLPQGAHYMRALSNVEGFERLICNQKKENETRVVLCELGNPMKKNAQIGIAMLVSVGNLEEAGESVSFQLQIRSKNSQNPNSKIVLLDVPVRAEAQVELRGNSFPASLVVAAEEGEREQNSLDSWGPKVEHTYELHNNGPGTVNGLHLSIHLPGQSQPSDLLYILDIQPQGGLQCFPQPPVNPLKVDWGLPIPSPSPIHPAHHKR
Target sequence in this assay (P08514 891-1039 limits assumed): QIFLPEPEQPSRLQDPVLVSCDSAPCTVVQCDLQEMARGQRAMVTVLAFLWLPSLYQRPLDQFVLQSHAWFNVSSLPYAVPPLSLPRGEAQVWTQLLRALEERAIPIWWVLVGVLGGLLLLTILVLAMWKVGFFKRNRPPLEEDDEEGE

[3] = target: T1, Integrin alpha-IIb/beta-3; test: Inhibition of thrombin-induced platelet aggregation at 50 uM; type: functional
[4] = target: T1, Integrin alpha-IIb/beta-3; test: Inhibition of [125I]fibrinogen binding to human Fibrinogen Receptor at 50 uM; type: protein-complex assay
Method in brief: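 Human PRP with aspirin (50 μM, 37 °C, 20 min), pH 6.5, PGE1 0.9 μM; platelets gel-filtered, 1×10^8 per tube, thrombin-activated 2 min at room temperature, then hirudin. Compound plus [125I]fibrinogen (0.1 μM final) 10 min room temperature; platelets spun through silicone oil and pellet counted. Nonspecific binding with 4 mg/mL unlabeled fibrinogen; triplicates; % inhibition of specific binding vs fibrinogen alone.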

| IC50 [1] [µM] | IC50 [2] [µM] | inhibition [3] [%] | inhibition [4] [%] | Structure (SMILES) |
| --- | --- | --- | --- | --- |
| > 100 | – | – | – | CC(=O)Oc1ccccc1C(=O)O [ASPIRIN] |
| – | 4.1 | – | – | CCN(CC)CCCNC(=O)c1cnn(-c2nc(-c3cccc(C(F)(F)F)c3)cs2)c1C(F)(F)F |
| 6.8 | 45 | – | – | CCN(CC)CCCNC(=O)c1cnn(-c2nc(-c3ccc(Cl)cc3)cs2)c1C(F)(F)F |
| 13 | 23 | – | – | N=C(N)CCCNC(=O)c1cnn(-c2nc(-c3cccc(C(F)(F)F)c3)cs2)c1C(F)(F)F |
| – | – | 0 | 0 | O=C(NCCCN1CCCC1=O)c1cnn(-c2nc(-c3cccc(C(F)(F)F)c3)cs2)c1C(F)(F)F |
| – | – | 18 | 0 | O=C(NCCCNc1ccccc1)c1cnn(-c2nc(-c3cccc(C(F)(F)F)c3)cs2)c1C(F)(F)F |
| 8.2 | 70 | – | – | CCN(CC)CCCNC(=O)c1cnn(-c2nc(-c3ccc(C)cc3)cs2)c1C(F)(F)F |
| 6.1 | 25 | – | – | O=C(NCCCNC1CCCCC1)c1cnn(-c2nc(-c3cccc(C(F)(F)F)c3)cs2)c1C(F)(F)F |
| 25 | 50 | – | – | CCN(CC)CCCNC(=O)c1cnn(-c2nc(-c3cccc(C)c3)cs2)c1C(F)(F)F |
| 30 | – | – | – | N=C(N)NCCC[C@H](N)C(=O)NCC(=O)N[C@@H](CC(=O)O)C(=O)N[C@@H](CO)C(=O)O |
| 14.3 | 10 | – | – | CCCNCCCNC(=O)c1cnn(-c2nc(-c3cccc(C(F)(F)F)c3)cs2)c1C(F)(F)F |
| 11.5 | – | – | 61 | NCCCCCNC(=O)c1cnn(-c2nc(-c3cccc(C(F)(F)F)c3)cs2)c1C(F)(F)F |
| 7.9 | 9 | – | – | COc1ccc(CCNC(=O)C(CC(=O)O)NC(=O)CCCCCCCN=C(N)N)cc1 (centres undefined) |
| 30 | 50 | – | – | CCN(CC)CCCNC(=O)c1cnn(-c2nc(-c3ccccc3)cs2)c1C(F)(F)F |
| 10.9 | 30 | – | – | O=C(NCCCN1CCCCC1)c1cnn(-c2nc(-c3cccc(C(F)(F)F)c3)cs2)c1C(F)(F)F |
| 13.7 | 15.6 | – | – | CN(C)/C=N/CCCNC(=O)c1cnn(-c2nc(-c3cccc(C(F)(F)F)c3)cs2)c1C(F)(F)F |
| 2.7 | 1.3 | – | – | CCN(CC)CCCNC(=O)c1cnn(-c2nc(-c3cccc(C(F)(F)F)c3)c(Br)s2)c1C(F)(F)F |
| 9.1 | 40 | – | – | CCN(CC)CCCNC(=O)c1cnn(-c2nc(-c3ccc(C(F)(F)F)cc3)cs2)c1C(F)(F)F |
| – | – | 30 | – | CCN(CC)CCCNC(=O)c1cnn(-c2nc(-c3cccc(C(F)(F)F)c3)c(C(=O)O)s2)c1C(F)(F)F |
| – | – | – | 44 | NCCNC(=O)c1cnn(-c2nc(-c3cccc(C(F)(F)F)c3)cs2)c1C(F)(F)F |
| – | – | 33 | 0 | O=C(NCCCn1ccnc1)c1cnn(-c2nc(-c3cccc(C(F)(F)F)c3)cs2)c1C(F)(F)F |
| 4.8 | 18.3 | – | – | NCCCCNC(=O)c1cnn(-c2nc(-c3cccc(C(F)(F)F)c3)cs2)c1C(F)(F)F |
| 14 | 12.3 | – | – | NCCCNC(=O)c1cnn(-c2nc(-c3cccc(C(F)(F)F)c3)cs2)c1C(F)(F)F |
| – | – | 35 | 0 | CCN(CC)CCCCCCCNC(=O)c1cnn(-c2nc(-c3cccc(C(F)(F)F)c3)cs2)c1C(F)(F)F |
| 6.7 | 11.2 | – | – | CC(C)NCCCNC(=O)c1cnn(-c2nc(-c3cccc(C(F)(F)F)c3)cs2)c1C(F)(F)F |
| 12.5 | – | – | 57 | CCN(CC)CCCNC(=O)c1cnn(-c2nc(-c3ccc(OC)cc3)cs2)c1C(F)(F)F |

| Structure (SMILES) | IC50 [1] [µM] | IC50 [2] [µM] | inhibition [3] [%] | inhibition [4] [%] |
| --- | --- | --- | --- | --- |
| N=C(N)NCCCNC(=O)c1cnn(-c2nc(-c3cccc(C(F)(F)F)c3)cs2)c1C(F)(F)F | 11.8 | 17.5 | – | – |
